A selection: hits, their analogues and other compounds. The true share with any hit is near 3.8%.
FGF22 binding: shifts melting point of recombinant human FGF22. hit rate 1.5% among 340,000. Q9HCT0. recombinant FGF22 thermal shift, SYPRO orange fluorescence; percent of sucrose octasulfate shift, DMSO zero. activity (Tm shift, normalised), % at 9.99 µM;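 active = mean Tm shift, scaled 0 neutral to 100 positive control, at about 1.3% or above, every replicate too, limit read from the data; inconclusive = no clear call, values can overlap the other calls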
Target sequence (Q9HCT0 whole entry, looked up): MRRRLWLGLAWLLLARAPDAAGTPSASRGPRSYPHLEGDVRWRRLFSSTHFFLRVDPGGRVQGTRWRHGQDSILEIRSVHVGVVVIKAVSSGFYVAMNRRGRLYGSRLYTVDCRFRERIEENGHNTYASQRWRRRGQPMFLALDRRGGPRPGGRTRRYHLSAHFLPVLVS
DENV2 CPE: DENV2-induced cell death inhibition. DENV2-infected cells, cytopathic effect rescue, plate reader. hit rate 1.7% among 350,000. CPE inhibition, % at 9.99 µM; in the data active = CPE inhibition above about 20%, passing the limit was not always enough; inconclusive = no clear call, values can overlap the other calls; tested in BHK-21 cells;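 also: 0% = median of neutral control wells and 100% = median of positive control wells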
SIRT5 inh: sirtuin-5 (human) deacylase inhibition; Q9NXA8; inhibition, % at 15 µM; hit rate 1.1% among 330,000; Purified SirT5, succinyl-peptide AMC, trypsin-coupled fluorescence; in the data active = inhibition above about 15%; inconclusive = no clear call, values can overlap the other calls
Target sequence (Q9NXA8 whole entry, looked up): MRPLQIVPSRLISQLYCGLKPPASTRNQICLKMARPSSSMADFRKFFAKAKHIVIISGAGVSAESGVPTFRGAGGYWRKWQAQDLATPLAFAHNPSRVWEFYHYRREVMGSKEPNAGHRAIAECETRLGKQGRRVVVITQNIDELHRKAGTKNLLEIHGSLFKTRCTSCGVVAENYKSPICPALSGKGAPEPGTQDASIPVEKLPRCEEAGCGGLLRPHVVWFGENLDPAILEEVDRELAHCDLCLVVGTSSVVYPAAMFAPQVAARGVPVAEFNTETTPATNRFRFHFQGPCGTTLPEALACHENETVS
ARNT-TACC3 inh: ARNT/TACC3 interaction disruption; Q9Y6A5; AlphaScreen His-ARNT PAS-B/GST-TACC3 binding, luminescence; TACC3 fragment carries E629A point mutation; inhibition, % at 9.99 µM; hit rate 0.66% among 390,000;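 active = mean inhibition of replicates at least 50% and at least half of replicates each reaching 50%; inconclusive = half or more replicates reach 50% but mean below 50%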;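 also: 0% = complete ARNT plus TACC3 wells and 100% = ARNT alone without TACC3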
FN deposit inh: fibronectin deposition inhibition. AH1F fibroblasts, Alexa488-fibronectin deposition fluorescence, overnight. inhibition, % at 12.6 µM. hit rate 0.086% among 350,000. AID 743247;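 active = mean inhibition across replicates of 30% or more, regardless of how many single replicates reach that level; inconclusive = mean under 30% yet at least half of replicates reach 30%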;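 also: positive control wells lacked labelled fibronectin entirely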
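Material: AH1F fibroblast monolayer depositing Alexa488-labelled fibronectin into matrix | Input: 10000 AH1F cells/well | Medium: DMEM plus 2% serum, read in PBS | Reagent: Alexa488-fibronectin, 24 nM final in well | Compound dosing: One dose per compound, pinned | Schedule: 1 h adhesion, overnight exposure | Measured by: Fluorescence at 485 nm excitation, 525 nm emission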
Xi reactivation: activators of X-chromosome reactivation in mouse fibroblasts | XiGFP mouse fibroblasts, % GFP-positive cells imaging, 3 d; cells co-treated with 5-aza-dC sensitizer; scaled so ellipticine positive control = 100% | hit rate 0.055% among 360,000 | AID 743238 | activation, % at 7.58 µM;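 active = mean normalized replicate activation at least 10% and every replicate at or above 10%; inconclusive = only one of the two criteria met; inactive = mean below 10% and not all replicates reach 10%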;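 also: 0% = median of on-plate neutral control wells and 100% = ellipticine 6 µM median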
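System: SV40-immortalized XiGFP fibroblast cells, line 68-5-11 / Incubation: 3-day compound exposure, then 15 min fixation at room temperature / Compound: single concentration per compound, delivered by pin transfer / Buffer or medium: DMEM plus 5-aza-dC sensitizer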
* hit, by the source's call; ? = inconclusive; · = not tested or not shown.

SMILES	FGF22 binding	DENV2 CPE	SIRT5 inh	ARNT-TACC3 inh	FN deposit inh	Xi reactivation
CCC(=O)N1[C@H](CO)[C@H](c2ccccc2)C12CN(C(=O)Nc1ccccc1F)C2	0	27*	5	·	0	0
CCCNC(=O)c1cc2c(c(-c3cccc(-c4ccccc4F)c3)n1)[C@H](CCO)N(C(=O)CC1CC1)C2	0	82*	5	·	1	0
O=C(NN1C(=O)C2C(C1=O)C1C=CC2C12CC2)c1cccnc1 (stereo not given)	44*	·	-7	-1	-7	0
C[C@H]1CN([C@@H](C)CO)C(=O)c2cccc(NS(=O)(=O)c3ccc(F)cc3)c2O[C@@H]1CN(C)S(=O)(=O)c1ccc(F)cc1	0	-3	-4	-2	·	0
c1cnc2ccc(-c3ccc4ncccc4c3)cc2c1	0	-5	-8	5	7	0
CCO[C@@H]1OC(C(=O)N2CCCCCCC2)=C[C@H](c2cn(C(C)=O)c3ccccc23)[C@H]1CCCO	·	·	·	2	·	·
Cc1ccc(NC(=O)COCC(=O)Nc2ccc(F)cc2)cc1	1	1	24*	-8	7	1
COCCNC(=O)[C@H]1[C@H](CO)[C@H]2Cn3c(ccc(-c4ccccc4F)c3=O)[C@H]2N1C(=O)C1CCCC1	0	-5	-2	-3	·	0
CC(C)NC(=O)NCC[C@H]1CC[C@@H](NS(=O)(=O)c2ccc(-c3ccccc3)cc2)[C@H](CO)O1	0	-3	31*	-9	·	0
CC(/C=C/c1ccco1)=N/NC(=O)OC(C)(C)C	0	0	0	-2	-9	0
C[C@@H]1CCCCO[C@H](CN(C)Cc2ccccc2)[C@H](C)CN([C@H](C)CO)C(=O)c2cc(NC(=O)Cc3ccccc3)ccc2O1	-1	9	16*	0	-4	0
CCCNC(=O)N1CC(=O)N2[C@@H](CO)[C@@H](c3ccc(C#Cc4ccc(F)cc4)cc3)[C@@H]2C1	·	4	0	·	·	0
CCCNC(=O)Nc1ccc2c(c1)C(=O)N(C)C[C@H](OC)[C@H](C)CN(Cc1ccc(-c3ccccn3)cc1)[C@H](C)CO2	0	?	15*	3	-7	0
Cc1ccccc1Nc1n[nH]c(=S)s1	0	-2	3	·	-9	0
COc1cc(OC)c(OC)cc1/C=C/c1cc(C(F)(F)F)[nH]c(=O)n1	43*	4	0	-12	-20	0
CC(C)NC(=O)N(C)C[C@H]1Oc2ccc(NC(=O)Nc3ccc(C(F)(F)F)cc3)cc2CC(=O)N([C@H](C)CO)C[C@H]1C	-1	-7	0	17	4	-1
O=C(c1ccc(F)cc1)N1CC[C@@H]2[C@@H](CO)Nc3ccc(-c4ccccc4F)cc3[C@@H]21	0	-15	5	4	-9	0
O=C(C1CCCC1)N1CC2(C1)[C@H](c1ccccc1)[C@@H](CO)N2Cc1ccc(Cl)cc1	·	3	31*	·	11	0
Cc1ccc(S(=O)(=O)Nc2ccc3c(c2)CC(=O)N([C@H](C)CO)C[C@@H](C)[C@@H](CN(C)Cc2ccncc2)O3)cc1	0	7	-3	-6	·	0
COc1ccccc1C(=O)N1C[C@H]2[C@@H](c3ccccc31)[C@@H](CO)N2Cc1ccc(F)cc1	0	0	16*	-4	·	0
Cc1cc[n+](C(C)C(=O)c2ccc(Cl)cc2)cc1 (stereo not given)	0	3	2	56*	0	0
O=C(Cc1ccc(Cl)cc1)SCc1ccccc1	44*	·	4	14	0	0
Cc1nc(C(F)(F)F)ccc1C(=O)N1CCC1(C)C(=O)NS(=O)(=O)c1ccc(C#N)cc1 (stereo not given)	0	31*	-3	·	2	0
CO[C@@H]1CN(C)C(=O)c2cc(NC(C)=O)ccc2OC[C@H](C)N(C(=O)CC2CC2)C[C@H]1C	0	16	2	-4	-1	0
C=CCNC(=O)COC(=O)COc1ccc(Cl)cc1C	·	·	17*	-12	-3	·
SMILES	FGF22 binding	DENV2 CPE	SIRT5 inh	ARNT-TACC3 inh	FN deposit inh	Xi reactivation
CCN1C(=O)/C(=C2/Sc3ccccc3N2CC)S/C1=N\c1ncn[nH]1	44*	0	-3	22	-2	0
CC(=O)NC[C@H]1[C@@H](c2ccc(C3=CCCCC3)cc2)[C@@H](CO)N1C(=O)NC(C)C	·	55*	·	-2	9	0
O=C(c1cc2c(c(-c3cccc(Br)c3)n1)[C@@H](CCO)NC2)N1CCCCC1	·	·	·	·	5	0
CC1=NN(C(=O)c2cccc(Cn3nc(C)c([N+](=O)[O-])c3C)c2)C(O)(C(F)(F)F)C1 (stereo not given)	0	-4	-2	2	·	·
O=[N+]([O-])c1ccc(Nc2ccc(F)cc2)nc1	·	·	·	-5	-6	0
CN1CCN(C(=O)C[C@@H]2CC[C@H]3[C@@H](COC[C@H](O)CN3C(=O)C3CCCC3)O2)CC1	0	76*	0	-7	3	0

Source: PubChem (Broad Institute)
